Source: ChEMBL document CHEMBL1921722, “In vitro and in vivo evaluation of select kahalalide F analogs with antitumor and antifungal activities” (Bioorg Med Chem, 2011)

What was measured:
Type in all cases: functional
COLO 205 = experiment: Cytotoxicity against human COLO205 cells assessed as cell growth at 80 nM by sulforhodamine B assay relative to control; conditions: read-out: Activity
How it was run: (§1)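 Run at NCI in the DTP 60-cell-line human tumor panel by standard procedure. Compounds were first screened at a single concentration, then tested at five tenfold-spaced concentrations. GI50 is the concentration reducing treated-cell growth to half that of untreated controls; TGI is the concentration completely halting growth.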

SN12C = experiment: Cytotoxicity against human SN12C cells by sulforhodamine B assay
How it was run: (§2)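 NCI Developmental Therapeutics Program 60-cell-line human tumor panel screen, run at NCI. A single-concentration pre-screen was followed by a five-concentration dose-response in 10-fold steps. GI50 is the concentration that reduces growth of treated cells to half that of untreated control cells. TGI is the concentration that completely halts growth.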

T47D = experiment: Cytotoxicity against human T47D cells assessed as cell growth at 800 nM by sulforhodamine B assay relative to control; conditions: read-out: Activity
SF-268 = experiment: Cytotoxicity against human SF268 cells assessed as cell growth at 8 uM by sulforhodamine B assay relative to control; conditions: read-out: Activity
HT-29 = experiment: Cytotoxicity against human HT-29 cells assessed as cell growth at 800 nM by sulforhodamine B assay relative to control; conditions: read-out: Activity
NCI-H322M = experiment: Cytotoxicity against human NCI-H322M cells assessed as cell growth at 8 nM by sulforhodamine B assay relative to control; conditions: read-out: Activity
HOP-62 [1] = experiment: Cytotoxicity against human HOP62 cells assessed as cell growth at 80 nM by sulforhodamine B assay relative to control; conditions: read-out: Activity
786-0 = experiment: Cytotoxicity against human 786-0 cells assessed as cell growth at 80 nM by sulforhodamine B assay relative to control; conditions: read-out: Activity; how it was run: as §1
BT-549 = experiment: Cytotoxicity against human BT549 cells assessed as cell growth at 800 nM by sulforhodamine B assay relative to control; conditions: read-out: Activity; how it was run: as §1
MDA-MB-231 = experiment: Cytotoxicity against human MDA-MB-231 cells by sulforhodamine B assay; how it was run: as §2
TK-10 [2] = experiment: Cytotoxicity against human TK10 cells assessed as cell growth at 80 uM by sulforhodamine B assay relative to control; conditions: read-out: Activity
UO-31 = experiment: Cytotoxicity against human UO31 cells assessed as cell growth at 8 nM by sulforhodamine B assay relative to control; conditions: read-out: Activity
TK-10 [3] = experiment: Cytotoxicity against human TK10 cells assessed as cell growth at 8 uM by sulforhodamine B assay relative to control; conditions: read-out: Activity
MCF7 [4] = experiment: Cytotoxicity against human MCF7 cells assessed as cell growth at 80 uM by sulforhodamine B assay relative to control; conditions: read-out: Activity
OVCAR-8 = experiment: Cytotoxicity against human OVCAR8 cells assessed as cell growth at 8 uM by sulforhodamine B assay relative to control; conditions: read-out: Activity
UACC-257 [5] = experiment: Cytotoxicity against human UACC257 cells assessed as cell growth at 800 nM by sulforhodamine B assay relative to control; conditions: read-out: Activity
UACC-62 = experiment: Cytotoxicity against human UACC62 cells assessed as cell growth at 800 nM by sulforhodamine B assay relative to control; conditions: read-out: Activity
MDA-MB-435 = experiment: Cytotoxicity against human MDA-MB-435 cells assessed as cell growth at 80 nM by sulforhodamine B assay relative to control; conditions: read-out: Activity
SF-539 = experiment: Cytotoxicity against human SF539 cells assessed as cell growth at 800 nM by sulforhodamine B assay relative to control; conditions: read-out: Activity
OVCAR-5 [6] = experiment: Cytotoxicity against human OVCAR5 cells by sulforhodamine B assay; how it was run: as §2
RXF 393 = experiment: Cytotoxicity against human RXF393 cells by sulforhodamine B assay; how it was run: as §2
K562 = experiment: Cytotoxicity against human K562 cells by sulforhodamine B assay; how it was run: as §2
UACC-257 [7] = experiment: Cytotoxicity against human UACC257 cells assessed as cell growth at 8 uM by sulforhodamine B assay relative to control; conditions: read-out: Activity
U-251 = experiment: Cytotoxicity against human U251 cells assessed as cell growth at 800 nM by sulforhodamine B assay relative to control; conditions: read-out: Activity
M14 = experiment: Cytotoxicity against human M14 cells assessed as cell growth at 8 nM by sulforhodamine B assay relative to control; conditions: read-out: Activity
SK-MEL-5 [8] = experiment: Cytotoxicity against human SK-MEL-5 cells assessed as cell growth at 8 nM by sulforhodamine B assay relative to control; conditions: read-out: Activity
HOP-62 [9] = experiment: Cytotoxicity against human HOP62 cells assessed as cell growth at 80 uM by sulforhodamine B assay relative to control; conditions: read-out: Activity
NCI-H460 = experiment: Cytotoxicity against human NCI-H460 cells by sulforhodamine B assay; how it was run: as §2
A549 [10] = experiment: Cytotoxicity against human A549 cells by sulforhodamine B assay; how it was run: as §1
HCC 2998 = experiment: Cytotoxicity against human HCC2998 cells assessed as cell growth at 80 uM by sulforhodamine B assay relative to control; conditions: read-out: Activity
NCI-H226 = experiment: Cytotoxicity against human NCI-H226 cells by sulforhodamine B assay; how it was run: as §2
ACHN = experiment: Cytotoxicity against human ACHN cells assessed as cell growth at 80 uM by sulforhodamine B assay relative to control; conditions: read-out: Activity; how it was run: as §1
SK-MEL-28 = experiment: Cytotoxicity against human SK-MEL-28 cells assessed as cell growth at 8 uM by sulforhodamine B assay relative to control; conditions: read-out: Activity
OVCAR-4 = experiment: Cytotoxicity against human OVCAR4 cells assessed as cell growth at 80 nM by sulforhodamine B assay relative to control; conditions: read-out: Activity
MCF7 [11] = experiment: Cytotoxicity against human MCF7 cells assessed as cell growth at 8 nM by sulforhodamine B assay relative to control; conditions: read-out: Activity
OVCAR-5 [12] = experiment: Cytotoxicity against human OVCAR5 cells assessed as cell growth at 8 uM by sulforhodamine B assay relative to control; conditions: read-out: Activity
A549 [13] = experiment: Cytotoxicity against human A549 cells assessed as cell growth at 8 nM by sulforhodamine B assay relative to control; conditions: read-out: Activity; how it was run: as §1
TK-10 [14] = experiment: Cytotoxicity against human TK10 cells assessed as cell growth at 8 nM by sulforhodamine B assay relative to control; conditions: read-out: Activity
SK-MEL-5 [15] = experiment: Cytotoxicity against human SK-MEL-5 cells assessed as cell growth at 80 nM by sulforhodamine B assay relative to control; conditions: read-out: Activity
SNB-19 = experiment: Cytotoxicity against human SNB19 cells assessed as cell growth at 8 nM by sulforhodamine B assay relative to control; conditions: read-out: Activity
SF-295 = experiment: Cytotoxicity against human SF295 cells assessed as cell growth at 800 nM by sulforhodamine B assay relative to control; conditions: read-out: Activity
OVCAR-5 [16] = experiment: Cytotoxicity against human OVCAR5 cells assessed as cell growth at 8 nM by sulforhodamine B assay relative to control; conditions: read-out: Activity
RPMI-8226 = experiment: Cytotoxicity against human RPMI8226 cells assessed as cell growth at 80 nM by sulforhodamine B assay relative to control; conditions: read-out: Activity

Compound `C/C=C1\NC(=O)[C@H](Cc2ccccc2)NC(=O)[C@@H](C(C)C)NC(=O)[C@@H]([C@@H](C)CC)NC(=O)[C@H](NC(=O)[C@H](NC(=O)[C@H](CCCNCc2ccc(F)c(C)c2)NC(=O)[C@H]2CCCN2C(=O)[C@H](NC(=O)[C@@H](NC(=O)[C@@H](NC(=O)[C@H](NC(=O)CCCC(C)C)C(C)C)[C@@H](C)O)C(C)C)C(C)C)[C@@H](C)CC)[C@@H](C)OC(=O)[C@H](C(C)C)NC1=O` has a growth at 0.08 µM (COLO 205) of 90%, a GI50 (SN12C) of 1.26 µM and an LC50 (SN12C) of 4.9 µM. The TGI (SN12C; read-out: pTGI (converted)) was 2.45 µM, the growth at 0.8 µM (T47D) was -50% and the growth at 8 µM (SF-268) was -63%. It also gave a growth at 0.8 µM (HT-29) of -52%, a growth at 0.008 µM (NCI-H322M) of 105% and a growth at 0.08 µM (HOP-62 [1]) of 102%. For the same compound, the growth at 0.08 µM (786-0) was 97%, the growth at 0.8 µM (BT-549) was 87% and the GI50 (MDA-MB-231) was 1.45 µM. For the same compound, the LC50 (MDA-MB-231) was 6.92 µM, the TGI (MDA-MB-231; read-out: pTGI (converted)) was 3.16 µM and the growth at 80 µM (TK-10 [2]) was -9%. For the same compound, the growth at 0.008 µM (UO-31) was 100%, the growth at 8 µM (TK-10 [3]) was -71% and the growth at 80 µM (MCF7 [4]) was 3%. It also gave a growth at 8 µM (OVCAR-8) of -14%, a growth at 0.8 µM (UACC-257 [5]) of 88% and a growth at 0.8 µM (UACC-62) of 93%. The growth at 0.08 µM (MDA-MB-435) was 103%, the growth at 0.8 µM (SF-539) was 93% and the GI50 (OVCAR-5 [6]) was 0.813 µM. For the same compound, the LC50 (OVCAR-5 [6]) was 3.8 µM, the TGI (OVCAR-5 [6]; read-out: pTGI (converted)) was 1.74 µM and the GI50 (RXF 393) was 1.35 µM. For the same compound, the LC50 (RXF 393) was 6.31 µM, the TGI (RXF 393; read-out: pTGI (converted)) was 2.95 µM and the GI50 (K562) was 1.82 µM. It also gave a CC50 (K562; read-out: pLC50 (the source's name) (converted)) of over 75.9 µM, a TGI (K562; read-out: pTGI (converted)) of 3.89 µM and a growth at 8 µM (UACC-257 [7]) of -78%. For the same compound, the growth at 0.8 µM (U-251) was 27%, the growth at 0.008 µM (M14) was 105% and the growth at 0.008 µM (SK-MEL-5 [8]) was 99%. For the same compound, the growth at 80 µM (HOP-62 [9]) was -85%, the GI50 (NCI-H460) was 1.51 µM and the GI50 (A549 [10]; read-out: GI50) was 0.167 µM. For the same compound, the GI50 (A549 [10]; read-out: pGI50 (converted)) was 0.166 µM, the growth at 80 µM (HCC 2998) was -88% and the GI50 (NCI-H226) was 1.48 µM. For the same compound, the TGI (NCI-H226; read-out: pTGI (converted)) was 3.02 µM, the growth at 80 µM (ACHN) was -100% and the growth at 8 µM (SK-MEL-28) was -83%. The growth at 0.08 µM (OVCAR-4) was 104%, the growth at 0.008 µM (MCF7 [11]) was 95% and the growth at 8 µM (OVCAR-5 [12]) was -95%. It also gave a growth at 0.008 µM (A549 [13]) of 100%, a growth at 0.008 µM (TK-10 [14]) of 112% and a growth at 0.08 µM (SK-MEL-5 [15]) of 99%. It also gave a growth at 0.008 µM (SNB-19) of 99%, a growth at 0.8 µM (SF-295) of 89% and a growth at 0.008 µM (OVCAR-5 [16]) of 107%. For the same compound, the growth at 0.08 µM (RPMI-8226) was 129%.
